Key:
[1] = tested on: human peripheral blood mononuclear cells; assay: IL‐1β production in LPS‐stimulated human PBMCs; type: cell-based; details: pre‐incubated 30 min, LPS 100 ng mL^−1, overnight; tested 0.1, 1, 5, 10 μM
Summary of the method: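 PBMCs came from buffy coats diluted 1:1 in PBS and separated by density gradient centrifugation. Cells were washed, checked for viability with 0.1 % trypan blue, and resuspended in RPMI 1640 with 10 % FBS, penicillin and streptomycin in U-bottom wells. Test glycolipid alone or its 1:1 mix with peptide (0.1, 1, 5, 10 μM) was added 30 min before smooth LPS (100 ng mL⁻¹). IL-1β release was the read-out.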

[2] = DOSY NMR diffusion coefficient / aggregation; type: physicochemical; details: FP7 500 μM alone, 310 K, 10 % DMSO in PBS 100 mM pH 5.5
Summary of the method: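 Test glycolipid was diluted from a 50 mM DMSO stock into 100 mM PBS pH 5.5 (final DMSO 10 %) and examined at 500 μM by DOSY NMR. Spectra were recorded on the glycolipid alone, then after stepwise peptide additions up to [peptide]/[glycolipid] molar ratios of 0.06 or 0.1. Peptides came from 20 mM DMSO stocks.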

Compound: CCCCCCCCCCCCCC(=O)N[C@H]1[C@@H](OP(=O)(O)O)O[C@H](CO)[C@@H](OP(=O)(O)O)[C@@H]1OC(=O)CCCCCCCCCCCCC [FP7]
- concentration halving the amount of IL‐1β released [1]: 5 µM
- D (diffusion coefficient of FP7) [2]: 6.31×10^−11 m^2 s^−1

Reference: publication PMC5900894 (Chemmedchem, 2018)
